Measured values reported in ChEMBL document CHEMBL1159071, “Discovery of 4-(5-methyloxazolo[4,5-b]pyridin-2-yl)-1,4-diazabicyclo[3.2.2]nonane (CP-810,123), a novel alpha 7 nicotinic acetylcholine receptor agonist for the treatment of cognitive disorders in schizophrenia: synthesis, SAR development, and in vivo efficacy in cognition models” (J Med Chem, 2010).

What was measured:
[1] = target: Neuronal acetylcholine receptor subunit alpha-7 (Rattus norvegicus, UniProt Q05941); assay: Displacement of [125I]BTX from rat alpha7 nicotinic acetylcholine receptor expressed in GH4C1 cells; assay type: cell-based, GH4-C1
Chain of Neuronal acetylcholine receptor subunit alpha-7 (Q05941 whole entry): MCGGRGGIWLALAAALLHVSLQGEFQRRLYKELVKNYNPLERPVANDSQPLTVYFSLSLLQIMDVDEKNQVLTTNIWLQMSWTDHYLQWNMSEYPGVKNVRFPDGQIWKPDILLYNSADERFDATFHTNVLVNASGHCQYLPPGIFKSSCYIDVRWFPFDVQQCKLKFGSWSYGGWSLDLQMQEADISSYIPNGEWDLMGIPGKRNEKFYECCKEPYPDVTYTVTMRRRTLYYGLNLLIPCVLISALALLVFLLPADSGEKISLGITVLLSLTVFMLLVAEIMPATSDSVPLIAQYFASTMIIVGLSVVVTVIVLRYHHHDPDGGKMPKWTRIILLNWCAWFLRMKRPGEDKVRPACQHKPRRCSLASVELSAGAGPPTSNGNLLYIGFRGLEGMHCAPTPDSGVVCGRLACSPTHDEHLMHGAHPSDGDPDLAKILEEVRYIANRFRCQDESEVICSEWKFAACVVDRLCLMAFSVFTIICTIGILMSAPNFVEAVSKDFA
Outline: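 GH4C1 membranes (20 mM HEPES, 118 mM NaCl, 4.5 mM KCl, 2.5 mM CaCl2, 1.2 mM MgSO4, pH 7.5) incubated 2 h at 37 °C with [125I]α-bungarotoxin 0.4 nM final. Nonspecific binding with 1 μM methyllycaconitine; filtration onto PEI-treated GF/B filters. Ki = IC50/(1+[L]/KD); six-point curves in triplicate; geometric mean with 95% CI.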

[2] = target: T1, 5-hydroxytryptamine receptor 3A (Mus musculus, UniProt P23979); assay: Displacement of [3H]LY278584 from mouse 5HT3 receptor expressed in HEK293 cells; assay type: cell-based
T1 sequence (P23979 whole entry): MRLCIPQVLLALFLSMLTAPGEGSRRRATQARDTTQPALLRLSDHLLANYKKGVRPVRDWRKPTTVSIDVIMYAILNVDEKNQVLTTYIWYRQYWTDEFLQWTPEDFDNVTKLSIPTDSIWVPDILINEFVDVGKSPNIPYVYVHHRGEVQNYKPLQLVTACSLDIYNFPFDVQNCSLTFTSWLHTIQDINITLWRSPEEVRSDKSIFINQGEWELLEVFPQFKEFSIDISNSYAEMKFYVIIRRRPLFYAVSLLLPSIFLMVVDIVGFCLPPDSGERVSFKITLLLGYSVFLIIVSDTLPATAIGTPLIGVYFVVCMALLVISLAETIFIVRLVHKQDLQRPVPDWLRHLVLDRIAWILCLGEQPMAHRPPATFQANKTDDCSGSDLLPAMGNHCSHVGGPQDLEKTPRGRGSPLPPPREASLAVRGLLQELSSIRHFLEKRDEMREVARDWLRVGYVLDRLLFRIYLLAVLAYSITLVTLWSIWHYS
Outline: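 Mouse 5-HT3A in HEK293 cell homogenate, 20 mM Tris-HCl pH 7.4 with 154 mM NaCl. [3H]LY278584 1 nM final; nonspecific binding with 10 μM ICS205-930; 60 min at 37 °C, then filtration onto PEI-soaked GF/B. Ki by Cheng-Prusoff; mean of three six-point curves in triplicate in one assay; tropisetron standard.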

[3] = target: Neuronal acetylcholine receptor subunit alpha-7 (Rattus norvegicus) (UniProt Q05941); assay: Agonist activity at rat alpha7 nicotinic acetylcholine receptor expressed in Xenopus oocytes assessed as stimulation of channel currents at 32 uM at holding potential of -60/-90 mV by electrophysiology method relative to 50 uM nicotine; assay type: functional, cell-based; settings: Oocyte
Chain of Neuronal acetylcholine receptor subunit alpha-7 (Rattus norvegicus) (Q05941 whole entry): as the sequence (Q05941 whole entry) above
Outline: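 Xenopus oocytes defolliculated with collagenase (1.3 mg/mL, 3 h), injected with 10-50 ng rat α7 cRNA, kept in Barth's saline up to 2 weeks. Voltage clamp at -60 or -90 mV; current evoked by compound at 32 μM given as % of the 50 μM nicotine response (set to 100%).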

[4] = Agonist activity at human alpha7 nAChR/mouse 5HT3 chimeric receptor expressed in SH-EP1 cells assessed as increase in intracellular calcium level; assay type: functional, cell-based
Outline: (§1)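 α7-5HT3 chimera stably in SH-EP1 cells grown to confluence; loaded with Calcium Green 1 AM (2 μM final) 60 min at 37 °C. Compound added directly; calcium rise read by FLIPR (excitation 488 nm, emission >525 nm).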

[5] = Agonist activity at human alpha7 nAChR/mouse 5HT3 chimeric receptor expressed in SH-EP1 cells assessed as increase in intracellular calcium level relative to 100 uM nicotine; assay type: functional; outline: as §1
CHO = assay: Toxicity in CHO cells assessed as induction of DNA fragments by in vitro micronucleus assay; assay type: cell-based, Cricetulus griseus; settings: chinese hamster
[6] = target: T2, 5-hydroxytryptamine receptor 3A (Homo sapiens, UniProt P46098); assay: […] at human 5HT3 receptor expressed in human skin epithelial cells assessed as stimulation of calcium flux by FLIPR assay; assay type: functional, cell-based, Epithelial cell
T2 sequence (P46098 whole entry): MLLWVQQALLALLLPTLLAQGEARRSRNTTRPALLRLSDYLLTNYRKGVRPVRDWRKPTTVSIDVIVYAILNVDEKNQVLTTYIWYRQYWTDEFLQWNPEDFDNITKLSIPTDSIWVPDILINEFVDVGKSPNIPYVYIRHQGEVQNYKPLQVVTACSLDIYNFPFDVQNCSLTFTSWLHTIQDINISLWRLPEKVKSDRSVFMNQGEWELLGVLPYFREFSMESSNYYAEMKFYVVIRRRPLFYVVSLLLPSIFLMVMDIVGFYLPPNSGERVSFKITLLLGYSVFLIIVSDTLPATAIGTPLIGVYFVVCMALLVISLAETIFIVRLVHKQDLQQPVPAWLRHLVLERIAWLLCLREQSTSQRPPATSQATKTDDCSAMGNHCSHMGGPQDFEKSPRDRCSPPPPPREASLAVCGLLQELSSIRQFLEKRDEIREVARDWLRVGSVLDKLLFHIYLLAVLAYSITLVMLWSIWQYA
Outline: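 Human 5-HT3A stably in human skin epithelial cells, plated 15 000 cells/well 2 days ahead; loaded 1 h at 37 °C with Fluo-4 (8 μM final), washed into HBSS with 20 mM Tris-HEPES, 1 μM atropine, 4 mM Ca2+, pH 7.4. Compound added 2 min, then 5-HT challenge (250 nM final) 2 min; FLIPR calcium read.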

[7] = target: Voltage-gated inwardly rectifying potassium channel KCNH2 (Homo sapiens, UniProt Q12809)
Chain of Voltage-gated inwardly rectifying potassium channel KCNH2 (Q12809 whole entry): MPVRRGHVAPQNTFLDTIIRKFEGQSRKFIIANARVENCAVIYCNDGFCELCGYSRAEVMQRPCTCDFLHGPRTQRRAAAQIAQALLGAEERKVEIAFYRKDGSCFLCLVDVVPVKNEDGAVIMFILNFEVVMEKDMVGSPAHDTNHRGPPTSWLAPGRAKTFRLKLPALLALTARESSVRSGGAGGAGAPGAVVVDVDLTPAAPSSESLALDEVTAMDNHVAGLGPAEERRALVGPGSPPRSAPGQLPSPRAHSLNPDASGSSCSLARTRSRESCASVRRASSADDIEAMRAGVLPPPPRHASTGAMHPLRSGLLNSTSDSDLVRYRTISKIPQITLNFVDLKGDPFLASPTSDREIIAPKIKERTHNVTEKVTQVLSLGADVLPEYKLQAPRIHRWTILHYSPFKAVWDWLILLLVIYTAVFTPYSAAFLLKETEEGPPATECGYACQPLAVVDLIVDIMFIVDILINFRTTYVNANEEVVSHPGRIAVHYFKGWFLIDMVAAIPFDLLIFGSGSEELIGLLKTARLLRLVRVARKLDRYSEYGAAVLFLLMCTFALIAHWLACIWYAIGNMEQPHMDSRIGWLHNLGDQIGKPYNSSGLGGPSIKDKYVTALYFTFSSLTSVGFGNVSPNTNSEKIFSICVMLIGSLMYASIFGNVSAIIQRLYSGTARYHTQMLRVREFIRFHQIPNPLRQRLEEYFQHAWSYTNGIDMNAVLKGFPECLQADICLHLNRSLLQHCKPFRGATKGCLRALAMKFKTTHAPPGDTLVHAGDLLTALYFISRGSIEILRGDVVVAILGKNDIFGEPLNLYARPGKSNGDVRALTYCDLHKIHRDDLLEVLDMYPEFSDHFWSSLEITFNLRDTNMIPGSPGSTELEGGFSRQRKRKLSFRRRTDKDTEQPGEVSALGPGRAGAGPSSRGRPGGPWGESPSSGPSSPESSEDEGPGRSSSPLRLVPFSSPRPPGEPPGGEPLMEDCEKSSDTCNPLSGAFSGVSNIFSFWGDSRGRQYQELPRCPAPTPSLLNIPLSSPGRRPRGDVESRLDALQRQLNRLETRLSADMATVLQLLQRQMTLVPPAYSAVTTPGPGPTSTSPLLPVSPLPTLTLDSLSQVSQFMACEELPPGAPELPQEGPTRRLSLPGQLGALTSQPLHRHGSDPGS

[8] = Selectivity for rat alpha7 nicotinic acetylcholine receptor over mouse 5HT3 receptor
[9] = target: Neuronal acetylcholine receptor; alpha3/beta4 (Homo sapiens, UniProt P30926+P32297); assay: Displacement of [3H]epibatidine from alpha3beta4 nAChR expressed in IMR32 cells; assay type: cell-based, IMR-32
Chain of Neuronal acetylcholine receptor; alpha3/beta4 (P30926 whole entry): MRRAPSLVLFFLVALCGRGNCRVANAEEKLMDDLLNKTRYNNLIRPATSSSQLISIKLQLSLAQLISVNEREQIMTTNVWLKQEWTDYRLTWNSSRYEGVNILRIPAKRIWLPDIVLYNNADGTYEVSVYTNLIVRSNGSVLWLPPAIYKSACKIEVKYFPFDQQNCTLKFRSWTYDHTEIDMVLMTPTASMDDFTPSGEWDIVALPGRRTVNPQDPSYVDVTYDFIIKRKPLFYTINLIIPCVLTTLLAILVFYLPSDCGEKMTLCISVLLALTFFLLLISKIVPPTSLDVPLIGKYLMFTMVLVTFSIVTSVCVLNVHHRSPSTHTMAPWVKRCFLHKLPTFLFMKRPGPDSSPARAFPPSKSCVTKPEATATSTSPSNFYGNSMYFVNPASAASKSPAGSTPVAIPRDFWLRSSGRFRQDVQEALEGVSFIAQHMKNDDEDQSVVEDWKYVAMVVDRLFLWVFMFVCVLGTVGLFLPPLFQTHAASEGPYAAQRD
Chain of Neuronal acetylcholine receptor; alpha3/beta4 (P32297 whole entry): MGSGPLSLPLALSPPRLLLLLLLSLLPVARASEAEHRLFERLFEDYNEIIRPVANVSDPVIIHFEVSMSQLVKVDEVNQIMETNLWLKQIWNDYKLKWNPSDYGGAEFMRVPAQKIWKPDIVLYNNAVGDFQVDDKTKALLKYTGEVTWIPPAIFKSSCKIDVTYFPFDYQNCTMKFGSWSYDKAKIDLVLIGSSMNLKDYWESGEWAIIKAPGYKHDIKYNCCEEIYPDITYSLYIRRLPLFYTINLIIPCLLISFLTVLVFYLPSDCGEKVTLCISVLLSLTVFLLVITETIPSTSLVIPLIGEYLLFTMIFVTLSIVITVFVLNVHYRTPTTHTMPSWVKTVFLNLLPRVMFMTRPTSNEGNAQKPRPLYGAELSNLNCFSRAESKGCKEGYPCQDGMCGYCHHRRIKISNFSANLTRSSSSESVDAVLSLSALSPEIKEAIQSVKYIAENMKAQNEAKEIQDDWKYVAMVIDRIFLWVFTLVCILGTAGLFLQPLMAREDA
Outline: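 Alpha3β4 binding in IMR32 cells with [3H]epibatidine radioligand. Six-point concentration-response curve run in triplicate and averaged.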

| Compound | Ki [1] [nM] | Ki [2] [nM] | Activity [3] [%] | EC50 [4] [nM] | Efficacy [5] [%] | Activity (CHO) | IC50 [6] [nM] | IC50 [7] [nM] | Ratio Ki [8] | IC50 [9] [nM] |
| --- | --- | --- | --- | --- | --- | --- | --- | --- | --- | --- |
| Brc1ccc2oc(N3CCN4CCC3CC4)nc2c1 | 2.15 | < 17 | 78 | – | – | – | – | – | – | – |
| c1cnc2nc(N3CCN4CCC3CC4)oc2c1 | 30.3 | 579 | 220 | – | – | – | – | – | – | – |
| c1ccc(-c2cnc3oc(N4CCN5CCC4CC5)nc3c2)cc1 | 2.31 | 3670 | – | 264 | 69 | – | – | – | – | – |
| c1ccc2oc(N3CCN4CCC3CC4)nc2c1 | 22.5 | 13 | 183 | – | – | – | – | – | – | – |
| c1ncc(-c2cnc3nc(N4CCN5CCC4CC5)oc3c2)cn1 | 60 | > 7140 | – | – | – | – | – | – | – | – |
| Clc1cnc2oc(N3CCN4CCC3CC4)nc2c1 | 2.59 | – | – | 227 | 62 | – | – | – | – | – |
| Cc1cnc2nc(N3CCN4CCC3CC4)oc2c1 | 6.66 | 3390 | – | 1020 | 55 | – | – | – | – | – |
| c1ccc(Oc2ccc3oc(N4CCN5CCC4CC5)nc3n2)cc1 | 17.3 | 6830 | – | 380 | 63 | – | – | – | – | – |
| Brc1cnc2nc(N3CCN4CCC3CC4)oc2c1 | 2.08 | 926 | – | 240 | 64 | Toxic | 779 | 2300 | – | – |
| CC(C)c1ccc2oc(N3CCN4CCC3CC4)nc2n1 | 9.05 | > 5290 | – | 580 | 68 | – | – | – | – | – |
| Cc1nc2nc(N3CCN4CCC3CC4)oc2cc1Cl | 3.19 | 244 | – | 160 | 58 | Non-toxic | 70 | 16200 | – | – |
| CCc1cnc2nc(N3CCN4CCC3CC4)oc2c1 | 22.5 | > 5260 | – | 300 | 53 | – | – | – | – | – |
| CCC(C)c1cnc2nc(N3CCN4CCC3CC4)oc2c1 (stereo unspecified) | > 1000 | – | – | – | – | – | – | – | – | – |
| Fc1ccccc1-c1ccc2oc(N3CCN4CCC3CC4)nc2n1 | 3.45 | > 3770 | – | 160 | 73 | Non-toxic | > 7310 | 2800 | – | – |
| c1cc2oc(N3CCN4CCC3CC4)nc2nc1N1CCCC1 | 1.91 | 6340 | – | 470 | 67 | – | – | – | – | – |
| Clc1ccc2oc(N3CCN4CCC3CC4)nc2c1 | 1.92 | 1.2 | 122 | – | – | – | – | – | – | – |
| c1cnc2oc(N3CCN4CCC3CC4)nc2c1 | 40.6 | 92 | 182 | – | – | – | – | – | – | – |
| O=C(Oc1ccccc1)N1CCN2CCC1CC2 | – | 3990 | – | – | – | – | – | – | – | – |
| c1cc2oc(N3CCN4CCC3CC4)nc2nc1N1CCCCC1 | 67.1 | 1140 | – | 1900 | 30 | – | – | – | – | – |

| Compound | Ki [1] [nM] | Ki [2] [nM] | Activity [3] [%] | EC50 [4] [nM] | Efficacy [5] [%] | Activity (CHO) | IC50 [6] [nM] | IC50 [7] [nM] | Ratio Ki [8] | IC50 [9] [nM] |
| --- | --- | --- | --- | --- | --- | --- | --- | --- | --- | --- |
| c1ccc(-c2cnc3nc(N4CCN5CCC4CC5)oc3c2)cc1 | 7.04 | 2120 | – | 320 | 71 | – | – | – | – | – |
| Cc1ccc2nc(N3CCN4CCC3CC4)oc2n1 | 88.6 | 126 | – | 1200 | 59 | – | – | – | – | – |
| N#Cc1cnc2nc(N3CCN4CCC3CC4)oc2c1 | 6.2 | > 5290 | – | 510 | 58 | – | – | – | – | – |
| Cc1ccc2oc(N3CCN4CCC3CC4)nc2c1 | 33.6 | 3.4 | 287 | – | – | – | – | – | – | – |
| c1cc(-c2cnc3nc(N4CCN5CCC4CC5)oc3c2)n[nH]1 | 23 | > 5260 | – | 390 | 68 | – | – | – | – | – |
| COc1ccc2oc(N3CCN4CCC3CC4)nc2n1 | 24.9 | 141 | – | 1000 | 56 | – | – | – | – | – |
| c1cc2oc(N3CCN4CCC3CC4)nc2nc1C1CCCC1 | 5.3 | > 5290 | – | 525 | 54 | – | – | – | – | – |
| c1ccc(Oc2cnc3nc(N4CCN5CCC4CC5)oc3c2)cc1 | 4.16 | 1960 | – | 620 | 75 | – | – | – | – | – |
| Cc1ccc2nc(N3CCN4CCC3CC4)oc2c1 | 17.9 | < 17 | 197 | – | – | – | – | – | – | – |
| CCc1ccc2oc(N3CCN4CCC3CC4)nc2n1 | 18.7 | > 5260 | – | 100 | 34 | Non-toxic | 3310 | – | – | – |
| Cc1nc2nc(N3CCN4CCC3CC4)oc2cc1F | 15.3 | 547 | – | 2100 | 36 | – | – | – | – | – |
| c1cncc(-c2cnc3nc(N4CCN5CCC4CC5)oc3c2)c1 | 119 | > 5350 | – | 430 | 70 | – | – | – | – | – |
| Fc1ccc2oc(N3CCN4CCC3CC4)nc2c1 | 20.7 | 3.9 | 315 | – | – | – | – | – | – | – |
| Fc1cnc2nc(N3CCN4CCC3CC4)oc2c1 | 17.2 | 6200 | – | 213 | 64 | Toxic | 2480 | 8700 | – | – |
| c1cc2oc(N3CCN4CCC3CC4)nc2cn1 | 312 | 2120 | 156 | – | – | – | – | – | – | – |
| c1ccc(-c2ccc3oc(N4CCN5CCC4CC5)nc3n2)cc1 | 3.22 | > 3580 | – | 320 | 71 | – | – | – | 3 | – |
| c1cc2nc(N3CCN4CCC3CC4)oc2cn1 | 309 | 162 | 186 | – | – | – | – | – | – | – |
| Clc1cnc2nc(N3CCN4CCC3CC4)oc2c1 | 1 | 1370 | – | 160 | 83 | – | 484 | – | – | – |
| O=c1c(Br)ccc2n1C[C@@H]1CNC[C@H]2C1 | – | – | – | – | – | – | – | – | – | 15.6 |
